Measured values: ChEMBL document CHEMBL3627647, “Antibacterial properties of 3-(phenylsulfonyl)-2-pyrazinecarbonitrile” (Bioorg Med Chem Lett, 2015)
Converted amounts (≈) assume the structure as drawn. The source made the active and inactive calls. No cut-off for these calls is given here. Peptide text beside a SMILES is read from it. * marks the point of attachment. βNA = c1ccc2cc(N*)ccc2c1

Legend:
[1] = tested on: Enterococcus faecium; experiment: Antibacterial activity against Enterococcus faecium E007 after overnight incubation by broth microdilution method; format: functional
[2] = tested on: Staphylococcus aureus; experiment: (§1) Antibacterial activity against methicillin-resistant Staphylococcus aureus MW2 infected in young adult stage of Caenorhabditis elegans glp-4(bn2);sek-1 (km4) assessed as prolongation of survival at 50 ug/ml after 5 days by Sytox Orange staining-based bright field microscopic analysis relative to control; format: functional; settings: MW2, 120 h
In short: (§2)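 Young adult C. elegans glp-4(bn2);sek-1(km4) co-inoculated in 384-well plates with MRSA MW2 and 2-fold serial dilutions (0.78–100 µg/mL). DMSO ≤1%; 1% DMSO was the negative control and vancomycin the positive control. Dead worms were stained with Sytox Orange and imaged with brightfield. Survival = fraction of worm area not fluorescent.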

[3] = tested on: Staphylococcus aureus; experiment: as §1, with “100” for “50”; format: functional; settings: MW2, 120 h; in short: as §2
[4] = tested on: Staphylococcus aureus; experiment: as §1, with “0.78 to 25” for “50”; format: functional; in short: as §2
[5] = tested on: Staphylococcus aureus; experiment: Ratio of MBC to MIC for methicillin-resistant Staphylococcus aureus MW2; format: functional
[6] = tested on: Caenorhabditis elegans; experiment: Toxicity in Caenorhabditis elegans glp-4(bn2);sek-1 (km4) after 5 days by Sytox Orange staining-based bright field microscopic analysis; format: organism-based; settings: in vivo, 120 h
In short: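 Young adult C. elegans glp-4(bn2);sek-1(km4) co-inoculated in 384-well plates with MRSA strain MW2 and 2-fold serial dilutions (0.78–100 µg/mL), DMSO ≤1%; dead worms stained with Sytox Orange, survival from fluorescent worm area relative to total worm area.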

[7] = tested on: Enterobacter sp.; experiment: Ratio of MIC for Enterobacter sp. KCTC 2625 in absence of 64 ug/ml efflux pump inhibitor PAbetaN to MIC for Enterobacter sp. KCTC 2625 in presence of 64 ug/ml efflux pump inhibitor PAbetaN; format: functional
[8] = tested on: Pseudomonas aeruginosa; experiment: Ratio of MIC for Pseudomonas aeruginosa PA14 in absence of 64 ug/ml efflux pump inhibitor PAbetaN to MIC for Pseudomonas aeruginosa PA14 in presence of 64 ug/ml efflux pump inhibitor PAbetaN; format: functional
[9] = tested on: Acinetobacter baumannii; experiment: Antibacterial activity against Acinetobacter baumannii ATCC 17978 after overnight incubation by broth microdilution method in presence of 64 ug/ml efflux pump inhibitor PAbetaN; format: functional
[10] = tested on: Klebsiella pneumoniae; experiment: Antibacterial activity against Klebsiella pneumoniae ATCC 77326 after overnight incubation by microplate checkerbroad assay in presence of polymyxin B; format: functional
In short: (§3)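 Microplate checkerboard: PSPC at final 1–64 µg/mL crossed with polymyxin B at final 0.063–64 µg/mL; minimum growth-inhibiting concentrations alone and in combination determined and used to calculate FIC index.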

[11] = tested on: Acinetobacter baumannii; experiment: Antibacterial activity against Acinetobacter baumannii ATCC 17978 after overnight incubation by microplate checkerbroad assay in presence of polymyxin B; format: functional; in short: as §3
[12] = Hemolytic activity in sheep erythrocytes at 0.063 to 64 ug/ml after 1 hr; format: ADME, cell-based, Ovis aries; settings: erythrocyte
In short: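 Sheep red blood cells exposed 1 hour to serial dilutions (0.063–64 µg/ml); Triton X-100 at 0.001–1% as positive control; hemolysis scored visually and confirmed by absorbance at 540 nm.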

[13] = tested on: Staphylococcus aureus; experiment: Ratio of MIC for methicillin-resistant Staphylococcus aureus MW2 to MEC for methicillin-resistant Staphylococcus aureus MW2 infected in young adult stage of Caenorhabditis elegans glp-4(bn2);sek-1 (km4); format: functional
In short: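 The MW2 MIC was measured in Müller-Hinton broth. For the MEC, young adult glp-4(bn2);sek-1(km4) worms were co-inoculated with MW2 in 384-well plates with 2-fold dilutions (0.78–100 µg/mL), with DMSO at or below 1%. Dead worms were stained with Sytox Orange. Survival was taken as […] per well.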

[14] = tested on: Pseudomonas aeruginosa; experiment: Antibacterial activity against Pseudomonas aeruginosa PA14 after overnight incubation by broth microdilution method; format: functional
[15] = tested on: Klebsiella pneumoniae; experiment: Antibacterial activity against Klebsiella pneumoniae ATCC 77326 after overnight incubation by broth microdilution method in presence of 64 ug/ml efflux pump inhibitor PAbetaN; format: functional
[16] = tested on: HEK293; experiment: Toxicity in HEK293 cells assessed as mortality rate at 4 ug/ml after 24 hrs by WST-1 assay relative to control; format: cell-based; settings: human, hek293, 24 h
In short: (§4)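 HEK-293 cells treated with serial dilutions (1–64 µg/mL); rotenone as positive control. Viability read spectrophotometrically from conversion of WST-1 to formazan.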

[17] = tested on: Acinetobacter baumannii; experiment: Ratio of MIC for Acinetobacter baumannii ATCC 17978 in absence of 64 ug/ml efflux pump inhibitor PAbetaN to MIC for Acinetobacter baumannii ATCC 17978 in presence of 64 ug/ml efflux pump inhibitor PAbetaN; format: functional
[18] = tested on: Staphylococcus aureus; experiment: Antibacterial activity against methicillin-resistant Staphylococcus aureus MW2 infected in young adult stage of Caenorhabditis elegans glp-4(bn2);sek-1 (km4) assessed as prolongation of survival after 5 days by Sytox Orange staining-based bright field microscopic analysis; format: functional; settings: MW2, 120 h, read-out: MEC; in short: as §2
[19] = tested on: Enterobacter sp.; experiment: Antibacterial activity against Enterobacter sp. KCTC 2625 after overnight incubation by broth microdilution method; format: functional
[20] = tested on: HEK293; experiment: Toxicity in HEK293 cells assessed as decrease in cell survival rate after 24 hrs by WST-1 assay; format: cell-based; settings: human, hek293, 24 h
In short: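 HEK-293 cells treated with serial dilutions over 1–64 µg/mL; rotenone as positive control; viability read spectrophotometrically from WST-1 conversion to formazan by viable cells.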

[21] = tested on: Staphylococcus aureus; experiment: Bactericidal activity against methicillin-resistant Staphylococcus aureus MW2 at 40 ug/ml measured for 4 hrs by time-kill assay; format: functional
[22] = tested on: Klebsiella pneumoniae; experiment: Ratio of MIC for Klebsiella pneumoniae ATCC 77326 in absence of 64 ug/ml efflux pump inhibitor PAbetaN to MIC for Klebsiella pneumoniae ATCC 77326 in presence of 64 ug/ml efflux pump inhibitor PAbetaN; format: functional
[23] = tested on: Enterobacter sp.; experiment: Antibacterial activity against Enterobacter sp. KCTC 2625 after overnight incubation by broth microdilution method in presence of 64 ug/ml efflux pump inhibitor PAbetaN; format: functional
[24] = tested on: Acinetobacter baumannii; experiment: Antibacterial activity against Acinetobacter baumannii ATCC 17978 after overnight incubation by broth microdilution method; format: functional
[25] = Toxicity in HEK293 cells assessed as cell survival rate at 64 ug/ml after 24 hrs by WST-1 assay relative to control; format: cell-based; settings: human, read-out: Survival; in short: as §4
[26] = tested on: Klebsiella pneumoniae; experiment: Antibacterial activity against Klebsiella pneumoniae ATCC 77326 after overnight incubation by broth microdilution method; format: functional
[27] = Toxicity in HEK293 cells assessed as cell survival rate up to 2 ug/ml after 24 hrs by WST-1 assay relative to control; format: cell-based; settings: human, read-out: Survival; in short: as §4
[28] = tested on: Staphylococcus aureus; experiment: Antibacterial activity against methicillin-resistant Staphylococcus aureus MW2 after overnight incubation by broth microdilution method; format: functional
In short: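 Broth microdilution MIC against MRSA MW2 in Müller-Hinton broth.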

[29] = tested on: Pseudomonas aeruginosa; experiment: Antibacterial activity against Pseudomonas aeruginosa PA14 after overnight incubation by broth microdilution method in presence of 64 ug/ml efflux pump inhibitor PAbetaN; format: functional
[30] = tested on: Staphylococcus aureus; experiment: Bactericidal activity against methicillin-resistant Staphylococcus aureus MW2 after overnight incubation; format: functional
[31] = tested on: Klebsiella pneumoniae; experiment: Antibacterial activity against Klebsiella pneumoniae ATCC 77326 after overnight incubation by microplate checkerbroad assay in presence of PSPC; format: functional, organism-based; in short: as §3
[32] = tested on: Acinetobacter baumannii; experiment: Antibacterial activity against Acinetobacter baumannii ATCC 17978 after overnight incubation by microplate checkerbroad assay in presence of PSPC; format: functional, organism-based
In short: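 Checkerboard microplate growth inhibition. PSPC at final 1–64 µg/mL combined with polymyxin B at final 0.063–64 µg/mL. The lowest concentrations inhibiting growth alone and in combination were used to calculate the FIC index.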

[33] = tested on: Pseudomonas aeruginosa; experiment: Antibacterial activity against Pseudomonas aeruginosa PA14 assessed as growth inhibition at 64 ug/ml after overnight incubation by broth microdilution method; format: functional, organism-based
[34] = tested on: Enterobacter sp.; experiment: Antibacterial activity against Enterobacter sp. KCTC 2625 assessed as growth inhibition at 64 ug/ml after overnight incubation by broth microdilution method; format: functional, organism-based
[35] = tested on: Klebsiella pneumoniae; experiment: Antibacterial activity against Klebsiella pneumoniae ATCC 77326 assessed as growth inhibition at 64 ug/ml after overnight incubation by broth microdilution method; format: functional, organism-based
[36] = tested on: Acinetobacter baumannii; experiment: Antibacterial activity against Acinetobacter baumannii ATCC 17978 assessed as growth inhibition at 64 ug/ml after overnight incubation by broth microdilution method; format: functional, organism-based

For CN[C@H](CC(C)C)C(=O)N[C@H]1C(=O)N[C@@H](CC(N)=O)C(=O)N[C@H]2C(=O)N[C@H]3C(=O)N[C@H](C(=O)N[C@H](C(=O)O)c4cc(O)cc(O)c4-c4cc3ccc4O)[C@H](O)c3ccc(c(Cl)c3)Oc3cc2cc(c3O[C@@H]2O[C@H](CO)[C@@H](O)[C@H](O)[C@H]2O[C@H]2C[C@](C)(N)[C@H](O)[C@H](C)O2)Oc2ccc(cc2Cl)[C@H]1O [VANCOMYCIN], the MIC [1] was 4 µg/mL (≈ 2.76 µM), the survival at 50 µg/mL [2] was greater than 97% and the survival at 100 µg/mL [3] was greater than 97%. The Survival [4] was greater than 90%.

With N#Cc1nccnc1S(=O)(=O)c1ccccc1 the Ratio [5] was 4, the Activity [6] was “Dose-dependent effect” and the Ratio [7] was greater than 8. The Ratio [8] was greater than 4, the MIC [9] was 4 µg/mL and the “fractional inhibitory concentration index (FICI)” value [10] was 0.141. For the same compound, the MIC ([10]; Klebsiella pneumoniae, ATCC 77326) was 1 µg/mL, the “fractional inhibitory concentration index (FICI)” value [11] was 0.375 and the MIC ([11]; Acinetobacter baumannii, ATCC 17978) was 4 µg/mL. The Activity [12] was “Non-toxic”, the MIC [1] was 8 µg/mL (≈ 32.6 µM) and the Ratio [13] was “>=5”. It also gave an MIC [14] greater than 64 µg/mL, an MIC [15] of 8 µg/mL and a survival at 50 µg/mL [2] of 46%. For the same compound, the mortality [16] was 69%, the survival at 100 µg/mL [3] was 16% and the Ratio [17] was 8. For the same compound, the minimal effective concentration [18] was no more than 0.78 µg/mL, the MIC [19] was greater than 64 µg/mL and the Activity [20] was “Dose-dependent effect”. The Activity [21] was 100%, the Ratio [22] was 8 and the MIC [23] was 8 µg/mL. It also gave an MIC [24] of 32 µg/mL (≈ 130 µM), a viability at 24 h, 64 ug/ml [25] of 8.5% and an MIC [26] of 64 µg/mL (≈ 261 µM). The viability at 24 h [27] was 90%, the Survival [4] was greater than 90% and the MIC [28] was 4 µg/mL (≈ 16.3 µM). The MIC [29] was 16 µg/mL and the MBC [30] was 16 µg/mL (≈ 65.2 µM).

In the case of N#Cc1nccnc1Sc1ccccc1, the MIC [1] is reported as greater than 64 µg/mL, the MIC [14] is reported as greater than 64 µg/mL and the MIC [19] is reported as greater than 64 µg/mL. For the same compound, the MIC [24] was greater than 64 µg/mL, the MIC [26] was greater than 64 µg/mL and the MIC [28] was greater than 64 µg/mL.

POLYMYXIN B gave an MIC [31] of 2 µg/mL, an MIC [14] of 2 µg/mL and an MIC [19] of 32 µg/mL. It also gave an MIC [32] of 0.125 µg/mL, an MIC [24] of 0.5 µg/mL and an MIC [26] of 16 µg/mL.

With N#Cc1nccnc1[S+]([O-])c1ccccc1 (stereo not drawn) the MIC [1] was 8 µg/mL (≈ 34.9 µM), the MIC [14] was greater than 64 µg/mL and the MIC [19] was greater than 64 µg/mL. For the same compound, the MIC [24] was 32 µg/mL (≈ 140 µM), the MIC [26] was 64 µg/mL (≈ 279 µM) and the MIC [28] was 4 µg/mL (≈ 17.4 µM).

With N=C(N)NCCC[C@H](NC(=O)[C@@H](N)Cc1ccccc1)C(=O)Nc1ccc2ccccc2c1 (H-Phe-Arg-βNA) the “growth inhibition (GI)” value [33] was “inactive”, the “growth inhibition (GI)” value [34] was “inactive” and the “growth inhibition (GI)” value [35] was “inactive”. The “growth inhibition (GI)” value [36] was “inactive”.
